High-throughput results from PubChem BioAssay.
Most compounds without a hit are left out; they make up all but 2.6% or so of the library.
TCR-CD3 inh: inhibitors of human TCR-CD3 interaction, primary screen, biochemical, fluorescence, TAMRA-labeled TCR probe. inhibition, % at 9.4 µM. hit rate 0.37% among 360,000; in the data active means inhibition above about 19%;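 further: recombinant mutant TCR 2C K166C tagged with TAMRA read by polarization; 0% = receptor in buffer alone and 100% = receptor with positive control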
HTRA1 inhibitor: HTRA1 serine protease inhibitors, primary screen, biochemical, fluorescence polarization, HTS | Q92743 | recombinant HTRA1, FP-rhodamine activity-based probe | inhibition, % at 5.96 µM | hit rate 0.5% among 340,000 | AID 504803, 2011; in the data active means inhibition above about 36%;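 further: 0% = enzyme with DMSO and 100% = wells lacking enzyme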
mABHD4 FP: ABHD4 inhibitors, primary screen, biochemical, fluorescence polarization, mouse. purified mABHD4, FP-Rh probe fluorescence polarization. inhibition, % at 8.92 µM. hit rate 0.54% among 370,000;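 active means inhibition exceeding the mean over every tested compound plus 3 SD, cut at about 30% in these data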;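 further: 0% = plate median of compound wells and 100% = S159A mutant with DMSO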
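System: mouse ABHD4 enzyme, wild type / Medium: HEPES pH 7.0, NaCl, Pluronic buffer / Reagent: FP-Rh activity-based fluorescent probe / Control set: S159A mutant high control, sample median low control / Detection: fluorescence polarization with parallel and perpendicular emission, 525/598 nm / Schedule: 45 min + 60 min at 25 °C / Compound dosing: 8.92 µM, single dose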
PRMT1 inh: PRMT1 methyltransferase inhibitors, primary screen, biochemical, fluorescence polarization; hit rate 1.3% among 370,000; Protein arginine N-methyltransferase 1 (Homo sapiens), Q99873; recombinant PRMT1, activity-based probe fluorescence polarization; inhibition, % at 2.79 µM;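 active means inhibition above about 21% made by adding two undisclosed values, limit read from the data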
SIAE primary: human SIAE inhibitors, primary screen, biochemical, fluorescence polarization, FP-Rh probe, 1536-well HTS. Sialate O-acetylesterase (Homo sapiens), Q9HAT2. SIAE FP-Rh probe binding. inhibition, % at 9.66 µM. hit rate 0.69% among 370,000. AID 1053197, 2014;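 active means inhibition above a cutoff: mean of compounds within the control limits plus 3 SD of those, cut at about 17% in these data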;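 further: 0% = plate median of compound wells and 100% = probe without SIAE protein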
Target sequence (Q9HAT2 whole entry, looked up): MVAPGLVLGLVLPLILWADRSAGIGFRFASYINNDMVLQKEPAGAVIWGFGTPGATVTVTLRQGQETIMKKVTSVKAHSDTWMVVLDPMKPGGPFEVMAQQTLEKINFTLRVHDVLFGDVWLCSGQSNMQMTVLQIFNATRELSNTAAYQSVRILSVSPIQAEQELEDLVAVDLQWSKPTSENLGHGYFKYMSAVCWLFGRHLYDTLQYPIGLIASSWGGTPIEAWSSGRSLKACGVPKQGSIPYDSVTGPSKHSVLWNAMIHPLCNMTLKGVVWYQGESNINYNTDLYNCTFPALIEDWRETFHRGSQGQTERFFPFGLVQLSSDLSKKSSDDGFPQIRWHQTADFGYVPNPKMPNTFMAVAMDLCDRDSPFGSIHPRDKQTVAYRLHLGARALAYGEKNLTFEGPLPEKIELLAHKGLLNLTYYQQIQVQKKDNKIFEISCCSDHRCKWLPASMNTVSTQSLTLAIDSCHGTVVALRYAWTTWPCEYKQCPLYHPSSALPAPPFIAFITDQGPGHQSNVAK
ABHD4 confirm: ABHD4 inhibitors, retest, confirmation, biochemical, fluorescence polarization, mouse | shares compounds with mABHD4 FP | purified mABHD4, FP-Rh probe fluorescence polarization | inhibition, % at 8.92 µM | hit rate 55% among 1,800 | AID 720658, 2013;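 active means mean inhibition across replicates above the hit cutoff set in the primary screen, cut at about 30% in these data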;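 further: 0% = wild-type ABHD4 with DMSO and 100% = catalytically dead S159A mutant with DMSO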
Numbers without * were called inactive; nt = not tested or not shown.

SMILES	TCR-CD3 inh	HTRA1 inhibitor	mABHD4 FP	PRMT1 inh	SIAE primary	ABHD4 confirm
O=C1CC(N2CCN(c3ccc(Cl)cc3)CC2)C(=O)N1c1ccc(F)cc1 (stereo not given)	-4.3	-2.9	-1.3	2.9	2.8	nt
CCN(CC)S(=O)(=O)c1ccc(N2CCOCC2)c(NC(=O)c2c3c(nc4ccccc24)CCC3)c1	3.2	10.3	33.6*	-0.2	1.3	30.4*
COc1cccc2c(NCc3ccccc3)nc(-n3c(N)nc4ccccc43)nc12	nt	nt	37.1*	-3.5	6.7	20.5
Cc1cc(C)cc(NC(=O)N2CCC(c3nc4ccc(Cl)cc4[nH]3)CC2)c1	nt	nt	-6.2	-0.7	-7.0	nt
CCOc1ccc(-n2c(SCC(=O)Nc3ccccc3-c3ccccc3)nnc2-c2cccs2)cc1	nt	nt	-9.9	-1.4	-3.9	nt
O=C(O)c1ccc2c(c1)C(=O)N(c1ccc(Nc3ccccc3)cc1)C2=O	-1.4	12.6	30.6*	2.9	8.0	18.1
CCOC(=O)c1c(C)n(-c2ccc(C)cc2)c2c(C(C(C)=O)C(=O)O)c(Br)c(O)c(O)c12 (stereo not given)	0.6	34.4	41.4*	20.5	-1.8	30.6*
CC(C)c1ccc2c(c1)C(N1CCNCC1)Cc1ccc(F)cc1S2 (stereo not given)	-5.5	nt	32.1*	6.0	-11.0	47.4*
COC(=O)[C@H]1C[C@@]2(C)c3ccccc3N(S(=O)(=O)c3ccccc3)[C@H]2N1	nt	nt	1.3	-6.2	0.2	nt
Cc1ccc(NC2=CC(=O)C(=O)c3ccccc32)cc1	2.6	8.6	37.8*	1.3	8.7	21.7
CCOC(=O)C1=C(C)N=C2c3ccccc3C(=O)C2C1c1ccccc1 (stereo not given)	-3.3	-0.8	33.9*	0.6	1.7	37.2*
CN(CCc1ccccn1)C(=O)Nc1ccc(Cl)cc1	-0.2	0.7	2.9	0.7	1.9	nt
CCOc1cc(C(=O)NCC(C)(C)CNC(=O)c2cc(OCC)c(OCC)c(OCC)c2)cc(OCC)c1OCC	-3.8	nt	36.2*	-4.6	-5.4	33.6*
CCOC(=O)CC[C@@]1(C(=O)OCC)C[C@@H](CC(=O)N2CCSCC2)C(=O)N2CCCC=C21	nt	nt	4.2	-0.3	2.0	nt
NNC(=O)c1cc(-c2ccc(N)cc2)nc2ccc(Br)cc12	-2.2	nt	39.8*	-0.2	3.2	3.7
O=c1oc2c(-c3ccc([N+](=O)[O-])cc3)cc(O)cc2s1	9.6	23.6	61.3*	77.9*	5.1	-22.2
CCCCC(=O)N1CCN(C(=O)c2ccc3c(c2)nc(C)n3C2CCCC2)CC1	nt	nt	-5.2	-5.3	1.2	nt
Cc1ccc(NS(=O)(=O)c2ccc(Cl)c(N=Nc3c(O)[nH]c(=O)[nH]c3=O)c2)cc1Cl	-0.5	0.8	31.0*	-3.3	5.4	48.3*
CN1CCCN(C(=O)CN2C(=O)CC(C)(C)S(=O)(=O)c3ccccc32)CC1	nt	nt	1.4	1.9	3.5	nt
CCOC(=O)c1c(-c2ccccc2)csc1NC(=O)/C(C#N)=C/c1ccc(OC)c(OC)c1	4.4	-9.0	-5.0	-2.4	-0.1	nt
Cc1ccc(C(=O)C2CCN(CC(=O)N(C)C3CCCCC3)CC2)cc1	nt	nt	5.8	-1.1	-6.7	nt
C=CCOc1ccc(C=NNc2ccc(S(=O)(=O)Nc3ccccc3C(=O)O)cc2[N+](=O)[O-])cc1OC	15.9	26.4	50.1*	-0.4	11.4	59.1*
COC(=O)C1=CN(c2ccc(OC)cc2)C=C(C(=O)OC)C1c1ccc(C)c([N+](=O)[O-])c1	10.6	4.9	-2.0	-1.8	3.2	nt
CN(C(=S)Nc1ccccc1)c1ccccc1	5.1	-0.5	7.6	-2.5	2.5	nt
COc1ccc(Nc2ccc(C(=O)O)cc2[N+](=O)[O-])cc1	-8.4	3.3	49.2*	4.4	-1.7	43.1*
Oc1ccccc1N=Cc1sc2ccccc2c1Cl	6.0	6.1	32.4*	5.6	11.7	-5.9
